Data on 1 molecule can be found in ChEMBL document CHEMBL3758101, “Synthesis and biological evaluation of fluorinated 1,5-diarylpyrrole-3-alkoxyethyl ether derivatives as selective COX-2 inhibitors endowed with anti-inflammatory activity” (Eur J Med Chem, 2016).

In experiment [1] the test system is Rattus norvegicus. Briefly: Antihyperalgesic activity in Sprague-Dawley rat model of carrageenan-induced inflammatory pain assessed as paw pressure threshold at 20 mg/kg, po administered 2 hrs post carrageenan challenge measured after 90 mins by paw pressure test (reference value: 37.2 +/- 3.4 g).
Experiment [2] concerns Rattus norvegicus. Briefly: Antihyperalgesic activity in Sprague-Dawley rat model of carrageenan-induced inflammatory pain assessed as paw pressure threshold at 20 mg/kg, po administered 2 hrs post carrageenan challenge measured after 120 mins by paw pressure test (reference value: 34.5 +/- 4.4 g).
Experiment [3] relates to Rattus norvegicus. Briefly: Antihyperalgesic effect in Sprague-Dawley rat model of monosodium iodoacetate-induced osteoarthritis assessed as withdrawal threshold at 20 mg/kg, ip administered 14 days post MIA challenge measured after 90 mins by paw pressure test (reference value: 37.8 +/- 3.1 g). It is filed as functional. An outline of the steps:
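Male Sprague–Dawley rats (200–250 g). MIA (2 mg/25 µL) was injected into the left tibiotarsal joint on day 0 under 2% isoflurane; controls received 25 µL saline. On day 14 compound or vehicle was given at time 0. Paw pressure threshold (g) was read with an analgesimeter using a blunt conical probe on the dorsal paw at 30, 60, 90 and 120 min. Mean ± s.e.m., 6 rats.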

Experiment [4] has as its system Rattus norvegicus. Briefly: Antihyperalgesic activity in Sprague-Dawley rat model of carrageenan-induced inflammatory pain assessed as paw pressure threshold at 20 mg/kg, po administered 2 hrs post carrageenan challenge measured after 60 mins by paw pressure test (reference value: 35.4 +/- 3.6 g).
Experiment [5] concerns Rattus norvegicus. Briefly: Antiinflammatory activity in Sprague-Dawley rat model of carrageenan-induced […] at 10 mg/kg, po administered 2 hrs post carrageenan challenge measured after 30 mins by […] (reference value: 34.1 +/- 2.3 ml). It is filed as functional. Background: The carrageenan paw model is a standard test of acute inflammation.

Turning to `Cc1c(CCOCCCF)cc(-c2ccc(S(C)(=O)=O)cc2)n1-c1ccc(F)cc1`, the Activity in experiment [1] stood at 44.9 g; in experiment [2] it was 35.5 g; in experiment [3], 43.8 g; in experiment [4], 56.3 g; in experiment [5], 51.7 g.
